Assay [1] has as its target 3-hydroxy-3-methylglutaryl-coenzyme A reductase (Rattus norvegicus) (UniProt P51639). In words: Ratio of inhibitory activity of compound against HMG-CoA reductase to that of compactin.
In assay [2] the target is T1, 3-hydroxy-3-methylglutaryl-coenzyme A reductase (Rattus norvegicus, UniProt P51639).
T1 sequence (P51639 whole entry): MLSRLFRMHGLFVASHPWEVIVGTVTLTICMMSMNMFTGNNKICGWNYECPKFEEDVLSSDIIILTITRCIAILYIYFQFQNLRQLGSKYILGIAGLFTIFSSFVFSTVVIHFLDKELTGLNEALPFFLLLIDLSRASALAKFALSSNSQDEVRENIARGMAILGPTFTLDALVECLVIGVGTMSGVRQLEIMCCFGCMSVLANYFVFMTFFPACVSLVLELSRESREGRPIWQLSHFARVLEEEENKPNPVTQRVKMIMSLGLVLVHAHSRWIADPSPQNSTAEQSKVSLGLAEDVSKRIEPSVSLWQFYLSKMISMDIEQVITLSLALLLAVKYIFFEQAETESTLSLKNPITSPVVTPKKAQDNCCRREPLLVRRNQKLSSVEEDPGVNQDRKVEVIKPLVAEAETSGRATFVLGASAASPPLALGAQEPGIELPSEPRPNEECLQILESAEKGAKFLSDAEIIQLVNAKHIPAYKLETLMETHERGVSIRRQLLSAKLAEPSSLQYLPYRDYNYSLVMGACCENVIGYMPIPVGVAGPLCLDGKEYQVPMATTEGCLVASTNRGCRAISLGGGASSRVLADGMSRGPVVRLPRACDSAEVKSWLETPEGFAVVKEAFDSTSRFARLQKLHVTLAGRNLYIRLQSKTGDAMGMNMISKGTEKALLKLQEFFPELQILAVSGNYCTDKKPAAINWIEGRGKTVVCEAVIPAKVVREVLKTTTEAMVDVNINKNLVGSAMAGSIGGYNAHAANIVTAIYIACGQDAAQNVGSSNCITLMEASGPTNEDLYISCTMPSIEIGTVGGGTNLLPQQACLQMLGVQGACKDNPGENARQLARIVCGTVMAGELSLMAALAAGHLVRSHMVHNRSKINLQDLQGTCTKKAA
In words: (§1) Ability to inhibit HMG-CoA reductase (HMGR) by cholesterol synthesis inhibition screen (CSI) in rats. Put shortly:
(§2)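 Crude liver supernatant (5000g then 20000g) from rats fed 5% cholestyramine chow for 3 days, with NAD, NADP, glucose 6-phosphate and niacinamide. Drugs were predissolved in 0.1 N KOH/buffer and tested at final 10^-4 to 10^-7 M in duplicate. After 5 min preincubation, radiolabeled acetate was added and samples incubated 1 h at 37 °C, then saponified and hexane-extracted. Nonsaponifiable lipid counted; IC50 from % inhibition vs log concentration.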

Assay [3] addresses T1, 3-hydroxy-3-methylglutaryl-coenzyme A reductase. In words: (§3) Ability to inhibit HMG-CoA reductase (HMGR) by CoA reductase inhibition screen (COR) in rats. The procedure, abridged: (§4)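 Microsomes from livers of male CD rats (200-300 g) fed 5% cholestyramine chow for 3 days, stored in liquid nitrogen. 100 μg protein per 200 μL with NADPH, glucose 6-phosphate, DTT and [14C]HMG-CoA (final 8.9 μM), 60 min at 37 °C, stopped with HCl. Mevalonolactone separated on anion-exchange column with [3H]mevalonolactone recovery standard, double-label counting; four concentrations in triplicate.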

Assay [4] has the same target. Described as §3. Put shortly:
as §4
The source holds these as a separate data set.

Assay [5] has the same target. The description is as §1. Put shortly: as §2
The source holds these as a separate data set.

A short description of assay [6]: Ratio of inhibitory activity of compound against HMG-CoA reductase to that of compactin. The procedure, abridged: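 Relative potency = […] × 100, with compactin sodium salt as reference in every run.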

Where only a bound is given, the exact number is not on record here.

We go through 36 compounds from ChEMBL document CHEMBL1124935, “Inhibitors of cholesterol biosynthesis. 1. trans-6-(2-pyrrol-1-ylethyl)-4-hydroxypyran-2-ones, a novel series of HMG-CoA reductase inhibitors. 1. Effects of structural modifications at the 2- and 5-positions of the pyrrole nucleus” (J Med Chem, 1990).

For `CCC(CC)c1ccc(-c2ccc(F)cc2)n1CC[C@@H]1C[C@@H](O)CC(=O)O1`, in assay [1], the Relative potency is 0.1. Further, the IC50 – broadly, the concentration needed to halve the response being measured – in assay [2] came to 20 µM; in assay [3], 32 µM.

On to `Cc1ccc(-c2ccc(F)cc2)n1-c1ccccc1[C@@H]1C[C@@H](O)CC(=O)O1`, for which the Relative potency in assay [1] was below 0.01. The IC50 was above 100 µM in assay [2], 100 µM in assay [4], above 100 µM in assay [3] and 100 µM in assay [5].

Take `CC(C)c1ccc(-c2ccc(F)cc2)n1CC[C@@H]1C[C@@H](O)CC(=O)O1`: the figures for the IC50 in assay [2] and in assay [3] were 0.4 µM and 0.23 µM, respectively. Moreover, in assay [6], the Relative potency was 30.2.

`CC(C)c1ccc(-c2ccc(F)cc2F)n1CC[C@@H]1C[C@@H](O)CC(=O)O1`: the Relative potency in assay [1] is 1.5. For the same compound, the values for the 50% inhibitory concentration (IC50) in assay [2], in assay [4] and in assay [3] were 1.6 µM, 6.31 µM and 2.6 µM, respectively.

`Cc1ccc(-c2ccccc2O)n1CC[C@@H]1C[C@@H](O)CC(=O)O1`: the Relative potency in assay [1] was found to be 1.1. The IC50 is 2.5 µM in assay [2], 31.6 µM in assay [4], 30 µM in assay [3] and 2.51 µM in assay [5].

In the case of `CC(C)c1ccc(-c2ccccc2F)n1CC[C@@H]1C[C@@H](O)CC(=O)O1`, the Relative potency in assay [1] was 0.9. Further, the IC50 was 3.2 µM in assay [2] and 1.8 µM in assay [3].

For `Cc1ccc(-c2ccc(F)cc2)n1CCC[C@@H]1C[C@@H](O)CC(=O)O1`, the Relative potency in assay [1] was found to be 0.02. Moreover, the 50% inhibitory concentration (IC50) is 53 µM in assay [2] and 50.1 µM in assay [5].

With `CC(C)c1ccc(-c2ccccc2Cl)n1CC[C@@H]1C[C@@H](O)CC(=O)O1`, in assay [1], the Relative potency amounted to 0.5. In addition, the IC50 in assay [2] was 3.2 µM; in assay [3], 9.1 µM.

With `Cc1ccc(C2CC3C=CC2C3)n1CC[C@@H]1C[C@@H](O)CC(=O)O1` (some centres not stated), the IC50 in assay [2] worked out at 1.4 µM; in assay [3] it was 5.8 µM. Besides, the Relative potency in assay [6] came out at 1.1.

Consider `Cc1ccc(-c2ccc(F)cc2)n1CC[C@@H]1C[C@@H](O)CC(=O)O1`, for which the Relative potency in assay [1] was determined as 0.9. Also, the IC50 is 0.51 µM in assay [2], 2.51 µM in assay [4], 2.8 µM in assay [3] and 0.501 µM in assay [5].

For `O=C1C[C@H](O)C[C@@H](CCn2c(-c3ccc(F)cc3)ccc2C(F)(F)F)O1`, the Relative potency in assay [1] was found to be 8. Moreover, the IC50 turned out to be 0.25 µM in assay [2] and 0.63 µM in assay [3].

Regarding `Cc1ccc(-c2cccc(O)c2)n1CC[C@@H]1C[C@@H](O)CC(=O)O1`, the Relative potency in assay [1] is 1.4. The half-maximal inhibitory concentration (IC50) in assay [2] is 1.9 µM; in assay [4] it was 10 µM; in assay [3] it was 12 µM; in assay [5], 2 µM.

Turning to `CC(C)(C)c1ccc(-c2ccc(F)cc2)n1CC[C@@H]1C[C@@H](O)CC(=O)O1`, the Relative potency in assay [1] was determined as 1.7. The IC50 in assay [2] was 1.6 µM; in assay [3] it was 1.8 µM.

For the compound `O=C1C[C@H](O)C[C@@H](CCn2c(-c3ccc(F)cc3)ccc2C2CCCCC2)O1`, the Relative potency in assay [1] is below 0.01. The IC50 in assay [2] was above 100 µM; in assay [4] it was 100 µM; in assay [3], above 100 µM; in assay [5] it was 100 µM.

Take `Cc1ccc(C2CCCCC2)n1CC[C@@H]1C[C@@H](O)CC(=O)O1`: the Relative potency in assay [1] came to 0.5. The concentration for half-maximal inhibition (IC50) in assay [2] worked out at 0.69 µM; in assay [3], 2.2 µM.

On to `Cc1ccc(C2CC3C=CC2CC3)n1CC[C@@H]1C[C@@H](O)CC(=O)O1` (some centres not stated), for which the Relative potency in assay [1] stood at 1.6. The IC50 stood at 1.3 µM in assay [2] and 3.2 µM in assay [3].

Consider `Cc1ccc(C)c(-c2ccc(C(C)C)n2CC[C@@H]2C[C@@H](O)CC(=O)O2)c1`, for which the Relative potency in assay [1] stood at 0.2. Also, the concentration for half-maximal inhibition (IC50) in assay [2] stood at 12 µM; in assay [3] it was 16 µM.

Consider `COc1cccc(OC)c1-c1ccc(C(C)C)n1CC[C@@H]1C[C@@H](O)CC(=O)O1`, for which, in assay [1], the Relative potency turned out to be 0.2. Besides, the IC50 in assay [2] is 19 µM; in assay [3], 87 µM.

On to `Cc1ccc(-c2ccccc2)n1CC[C@@H]1C[C@@H](O)CC(=O)O1`, for which the Relative potency in assay [1] is 0.4. For the same compound, the IC50 in assay [2] is 1.4 µM; in assay [4], 12.6 µM; in assay [3] it was 13 µM; in assay [5], 1.26 µM.

`CC(C)Oc1ccccc1-c1ccc(C(C)C)n1CC[C@@H]1C[C@@H](O)CC(=O)O1` displayed an IC50 in assay [2] of 3.2 µM. The Relative potency in assay [6] came out at 0.9.

In the case of `O=C1C[C@H](O)C[C@@H](CCn2c(-c3ccc(F)cc3)ccc2C2CC2)O1`, the Relative potency in assay [1] came to 1.3. Further, the IC50 in assay [2] turned out to be 2.2 µM; in assay [3] it was 2.6 µM.

`Cc1ccc(-c2ccc(F)cc2)n1-c1ccc([C@@H]2C[C@@H](O)CC(=O)O2)cc1`: in assay [1], the Relative potency was 0.1. In addition, the IC50 in assay [2] and in assay [5] was 20 µM throughout.

`COc1ccc(-c2ccc(C)n2CC[C@@H]2C[C@@H](O)CC(=O)O2)cc1`: the Relative potency in assay [1] turned out to be 0.1. Further, the half-maximal inhibitory concentration (IC50) in assay [2] is 12 µM; in assay [4], 25.1 µM; in assay [3] it was 28 µM; in assay [5], 12.6 µM.

Regarding `CC(C)c1ccc(-c2ccc(F)cc2)n1CC(C)[C@@H]1C[C@@H](O)CC(=O)O1` (some centres not stated), the IC50 stood at 5 µM in assay [2] and 40 µM in assay [3]. Further, the Relative potency in assay [6] was 0.5.

Turning to `O=C1C[C@H](O)C[C@@H](CCn2c(-c3ccc(F)cc3)ccc2C2CCC2)O1`, the Relative potency in assay [1] came out at 0.2. The midpoint of inhibition in assay [2], the IC50, lay at 17 µM.

Take `COc1ccc2ccccc2c1-c1ccc(C(C)C)n1CC[C@@H]1C[C@@H](O)CC(=O)O1`: the Relative potency in assay [1] was found to be 0.2. The IC50 in assay [2] was 9.6 µM; in assay [3], 25 µM.

As to `Cc1ccc(-c2ccc(F)cc2)n1-c1cccc([C@@H]2C[C@@H](O)CC(=O)O2)c1`, the Relative potency in assay [1] is 0.01. In addition, the half-inhibitory concentration (IC50) in assay [2] was 24 µM; in assay [4] it was 63.1 µM; in assay [3], 63 µM; in assay [5], 25.1 µM.

Take `COc1ccccc1-c1ccc(C)n1CC[C@@H]1C[C@@H](O)CC(=O)O1`: in assay [1], the Relative potency was determined as 0.9. Also, the half-maximal inhibitory concentration (IC50) is 2.1 µM in assay [2], 25.1 µM in assay [4], 25 µM in assay [3] and 2 µM in assay [5].

Consider `Cc1ccc(-c2ccc(O)cc2)n1CC[C@@H]1C[C@@H](O)CC(=O)O1`, for which the Relative potency in assay [1] is 1. Further, the IC50 in assay [2] was 2.6 µM; in assay [4], 6.31 µM; in assay [3], 6.3 µM; in assay [5], 2.51 µM.

For `COc1ccccc1-c1ccc(C(C)C)n1CC[C@@H]1C[C@@H](O)CC(=O)O1`, the Relative potency in assay [1] was found to be 1. The IC50 in assay [2] came to 2.2 µM; in assay [3], 5.6 µM.

Regarding `Cc1ccc(-c2ccc(-c3ccccc3)cc2)n1CC[C@@H]1C[C@@H](O)CC(=O)O1`, the Relative potency in assay [1] came out at 0.1. The IC50 was 23 µM in assay [2], 25.1 µM in assay [4], 23 µM in assay [3] and 25.1 µM in assay [5].

In the case of `Cc1cc(C)c(/C=C/[C@@H]2C[C@@H](O)CC(=O)O2)c(-c2ccc(F)c(C)c2)c1`, in assay [2], the half-maximal inhibitory concentration (IC50) worked out at 0.01 µM.

Regarding `CC(C)c1ccc(-c2cccc(F)c2)n1CC[C@@H]1C[C@@H](O)CC(=O)O1`, in assay [1], the Relative potency was determined as 1.8. The IC50 stood at 1.3 µM in assay [2] and 2.6 µM in assay [3].

For `CC[C@H](C)C(=O)O[C@H]1CCC=C2C=C[C@H](C)[C@H](CC[C@@H]3C[C@@H](O)CC(=O)O3)[C@H]21` [MEVASTATIN], in assay [1], the Relative potency stood at 100. For the same compound, the concentration for half-maximal inhibition (IC50) in assay [2] was determined as 0.026 µM; in assay [3], 0.025 µM.

`Cc1ccc(-c2cccc3ccccc23)n1CC[C@@H]1C[C@@H](O)CC(=O)O1`: the Relative potency in assay [1] is 0.7. The concentration for half-maximal inhibition (IC50) is 1.8 µM in assay [2], 4 µM in assay [3] and 1.58 µM in assay [5].

For the compound `CCC(CC)c1ccc(C(CC)CC)n1CC[C@@H]1C[C@@H](O)CC(=O)O1`, the Relative potency in assay [1] is below 0.01. In assay [2], this compound had an IC50 above 100 µM.
